For experiment [1], the system named is soybean leaf epidermal and palisade mesophyll cells. Briefly: Translocation of TAMRA-labeled CPPs after spraying. Particulars: cv. Enrei; 30, 90, 150 min post spraying; CLSM, 6 ROIs. The experiment is classed as in vivo, Glycine max.
The test system of experiment [2] is transgenic tomato leaf cells overexpressing GFP. The experiment is described as follows: Transfection of Cy3-labeled pBI221/CPP complexes after spraying. The experiment is classed as in vivo, Solanum lycopersicum. The following applies: as Cy3-labeled pBI221/CPP complex, N/P ratio = 2.0; 2 h post spraying; n = 15 ROIs.
Experiment [3] relates to epidermal cells of tomato leaves. Briefly: Translocation of TAMRA-labeled CPPs after spraying. The format is in vivo, Solanum lycopersicum. The following applies: compared among BP100, dR9, KH9, KAibA; 30, 90, 150 min; 10 ROIs. In a few lines:
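Tomato (cv. Micro-Tom) grown in soil with vermiculite at 25 °C, 16/8 h light/dark, 80 μmol photons m–2 s–1, 50% RH for 5–8 weeks; plants with 5–6 expanded leaves. Leaves were water-washed and dried 3–4 h, then sprayed with TAMRA-labeled peptides and lidded. Before imaging, leaves were rinsed 5 × 1 mL water. TAMRA fluorescence intensity was read by confocal microscopy, ex/em 555/580 nm.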

In experiment [4] the test system is Arabidopsis thaliana leaf upper epidermal and palisade mesophyll cells. Briefly: Cell penetration and translocation of TAMRA-labeled CPPs after spraying. Particulars: 0.1 μg/mL sprayed; 30, 90, 150 min post spraying; CLSM, n = 8 ROIs. The experiment is classed as in vivo.

In the case of (Lys(Aib)Ala)5 [TAMRA-labeled KAibA], the “translocation efficiency into the palisade mesophyll of soybean leaves” value in experiment [1] is given as “higher translocation efficiency into the palisade mesophyll than the other CPPs”.
With “KHKHKHKHKHKHKHKHKHKKLFKKILKYL [KH9-BP100]”, the “transfection efficiency of plasmid DNA molecules after spraying” value in experiment [2] is “higher transfection efficiency”.
With d-(RRRRRRRRR) [TAMRA-labeled dR9], in experiment [3], the “translocation efficiency in epidermal cells of tomato leaves” value is “greatest translocation efficiency”. Further, the “penetration efficiency into the palisade mesophyll” value in experiment [4] is reported as “higher penetration efficiency into the palisade mesophyll than the other CPPs”.

Values taken from publication PMC8945396 (ACS Nano, 2022).
